Source: ChEMBL document CHEMBL1155315, “Towards to hENT1-nucleoside transporter selective imaging agents. Synthesis and in vitro evaluation of the radiolabeled SAENTA analogues” (Bioorg Med Chem Lett, 2009)

Experiments:
[1] = target: T1, Equilibrative nucleoside transporter 1 (Homo sapiens, UniProt Q99808); experiment: Displacement of SAENTA-fluorescein from human ENT1 in HL60 cells by flow cytometry; assay type: cell-based, HL-60
T1 sequence (Q99808 whole entry): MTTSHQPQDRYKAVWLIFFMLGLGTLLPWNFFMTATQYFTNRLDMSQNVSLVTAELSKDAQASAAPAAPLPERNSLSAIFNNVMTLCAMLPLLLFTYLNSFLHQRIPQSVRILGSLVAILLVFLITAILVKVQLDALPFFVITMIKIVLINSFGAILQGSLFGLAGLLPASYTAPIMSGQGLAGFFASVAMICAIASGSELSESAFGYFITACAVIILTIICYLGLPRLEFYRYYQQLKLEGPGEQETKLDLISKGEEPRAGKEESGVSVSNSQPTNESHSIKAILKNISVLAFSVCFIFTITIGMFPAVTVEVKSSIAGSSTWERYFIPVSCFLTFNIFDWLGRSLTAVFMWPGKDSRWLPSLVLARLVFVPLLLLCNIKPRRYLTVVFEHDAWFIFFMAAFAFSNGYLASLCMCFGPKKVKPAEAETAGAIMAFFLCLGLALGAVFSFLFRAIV
How it was run: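 HL60 cells were preincubated with the inhibitor, then exposed to 50 nM SAENTA-fluorescein and analysed by flow cytometry (example inhibitor levels 5, 25 and 50 nM). IC50 is the concentration inhibiting 50% of SAENTA-fluorescein binding, from nonlinear regression of inhibitor concentration–fluorescence curves. Ki = IC50/(1+[S]/KD), using the SAENTA-fluorescein concentration and KD.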

[2] = target: T2, Equilibrative nucleoside transporter 1 (Homo sapiens) (UniProt Q99808); experiment: (§1) Binding affinity to human ENT1 in panc1 cells by flow cytometry; assay type: cell-based
T2 sequence (whole entry): T1 sequence (Q99808 whole entry)
How it was run: (§2)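 Apparent KD and Bmax of SAENTA-fluorescein on each cell line, from flow-cytometric binding over a range of SAENTA-fluorescein concentrations. Specific binding is total minus nonspecific fluorescence, with nonspecific fluorescence measured in the presence of 7.2 μM NBMPR. Saturation parameters come from curve fitting; Bmax is given as mean fluorescence units per 10^4 cells.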

[3] = target: T1, Equilibrative nucleoside transporter 1; experiment: as §1; assay type: cell-based; how it was run: as §2
[4] = target: T2, Equilibrative nucleoside transporter 1 (Homo sapiens); experiment: (§3) Binding affinity to human ENT1 in BX-PC3 cells by flow cytometry; assay type: cell-based; conditions: BXPC-3; how it was run: as §2
[5] = target: T1, Equilibrative nucleoside transporter 1; experiment: as §3; assay type: cell-based, BXPC-3; how it was run: as §2
[6] = target: T2, Equilibrative nucleoside transporter 1 (Homo sapiens); experiment: (§4) Binding affinity to human ENT1 in HL60 cells by flow cytometry; assay type: cell-based; conditions: HL-60; how it was run: as §2
[7] = target: T1, Equilibrative nucleoside transporter 1; experiment: as §4; assay type: cell-based, HL-60; how it was run: as §2
[8] = target: T2, Equilibrative nucleoside transporter 1 (Homo sapiens); experiment: (§5) Binding affinity to human ENT1 in MIA-PaCa2 cells by flow cytometry; assay type: cell-based; how it was run: as §2
[9] = target: T1, Equilibrative nucleoside transporter 1; experiment: as §5; assay type: cell-based; how it was run: as §2
[10] = target: T2, Equilibrative nucleoside transporter 1 (Homo sapiens); experiment: (§6) Binding affinity to human ENT1 in SK-PC1 cells by flow cytometry; assay type: cell-based; how it was run: as §2
[11] = target: T1, Equilibrative nucleoside transporter 1; experiment: as §6; assay type: cell-based; how it was run: as §2
[12] = target: T2, Equilibrative nucleoside transporter 1 (Homo sapiens); experiment: (§7) Binding affinity to human ENT1 in Capan1 cells by flow cytometry; assay type: cell-based; conditions: CAPAN-1; how it was run: as §2
[13] = target: T1, Equilibrative nucleoside transporter 1; experiment: as §7; assay type: cell-based, CAPAN-1; how it was run: as §2

IC50 [1] [nM] | Ki [1] [nM] | Bmax [2] [MFU] | Kd [3] [nM] | Bmax [4] [MFU] | Kd [5] [nM] | Bmax [6] [MFU] | Kd [7] [nM] | Bmax [8] [MFU] | Kd [9] [nM] | Bmax [10] [MFU] | Kd [11] [nM] | Bmax [12] [MFU] | Kd [13] [nM] | Compound
5.1 | 0.064 | – | – | – | – | – | – | – | – | – | – | – | – | O=C(CCCCCNC(=O)c1ccc(F)cc1)NCCSC[C@H]1O[C@@H](n2cnc3c(NCc4ccc([N+](=O)[O-])cc4)ncnc32)[C@H](O)[C@@H]1O
– | – | 49.8 | 3.8 | 6.7 | 0.36 | 21.1 | 0.26 | 30.7 | 0.91 | 2.6 | 0.4 | 9.5 | 0.32 | O=C(CCCCCNC(=O)c1ccc2c(c1)C(=O)OC21c2ccc(O)cc2Oc2cc(O)ccc21)NCCSC[C@H]1O[C@@H](n2cnc3c(NCc4ccc([N+](=O)[O-])cc4)ncnc32)[C@H](O)[C@@H]1O
1.4 | 0.018 | – | – | – | – | – | – | – | – | – | – | – | – | O=C(CCCCCNC(=O)c1cccc(I)c1)NCCSC[C@H]1O[C@@H](n2cnc3c(NCc4ccc([N+](=O)[O-])cc4)ncnc32)[C@H](O)[C@@H]1O
